RBBP9 inhibitor – human RBBP9 hydrolase inhibition. O75884. recombinant RBBP9, FP-Rh probe fluorescence polarization. inhibition, % at 7.94 µM. 220,000 tested, 0.2% active. AID 1515;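 active = inhibition above the campaign mean of all tested compounds plus 3 SD, cut at about 14% in these data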;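 note: plate controls were DMSO wells with RBBP9 for no effect and wells lacking RBBP9 protein for full effect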
Target sequence (O75884 whole entry, looked up): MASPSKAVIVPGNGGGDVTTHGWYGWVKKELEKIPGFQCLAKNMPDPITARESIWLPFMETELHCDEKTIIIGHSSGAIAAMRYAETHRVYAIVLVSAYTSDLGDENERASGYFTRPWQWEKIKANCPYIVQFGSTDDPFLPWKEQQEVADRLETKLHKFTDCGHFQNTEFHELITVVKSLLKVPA
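System: RBBP9 protein | Quantity: 2.5 µM RBBP9 dispensing solution, before mixing | Reagent: FP-Rh probe, 375 nM dispensing solution | Timing: Enzyme-compound preincubation 30 min, then probe labeling 45 min, 25 °C | Measured by: Fluorescence polarization | Read-out: % inhibition | Replication: One well per compound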
INS promoter inh – TRM-6 insulin promoter activity inhibition. TRM-6 cells, insulin promoter-eGFP reporter, imaging; reporter expression induced with tamoxifen. inhibition, % at 2 µM. 130,000 tested, 0.9% active;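 active = inhibition above the mean plus 3 SD, with well images judged a real hit on visual review, cut at about 60% in these data, passing the limit was not always enough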
Autophagy HCS – autophagy modulation, high-content screen. AID 463193. 190,000 tested, 0.98% active. MEF GFP-LC3 puncta imaging; test concentration mostly 10 µM. calls only at 10 µM (by protocol);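 active = percentage of spot-positive cells more than 3 SD above its plate mean, without a fluorescence outlier flag or 80% toxicity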;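 note: spot-positive cell cutoff set from DMSO-treated cells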
PKD1 kinase inh – inhibitors of human PKD1 kinase | PKD1 kinase fluorescence polarization assay | inhibition, % (test concentration not listed) | 200,000 tested, 0.056% active | AID 797; in the data active = inhibition above about 50%
Ins promoter up – MIN6 insulin promoter up-regulation; MIN6 insulin promoter-GFP reporter, high-content imaging; stronger effect = higher value; z-score at 5 µM; 190,000 tested, 0.3% active;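 active = z-score above 3 at 5 µM with at least 500 cells counted in the well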
Arbovirus inh – blocks arbovirus infection. 200,000 tested, 0.37% active. arbovirus infection cell-based antiviral screen. inhibition, % at 10 µM; in the data active = inhibition above about 30%
* marks the source's active call; other numbers are inactive results; i = inactive; ? = inconclusive; / = no result given; + = active, no number. Hits are enriched below; roughly 2.1% of the tested compounds scored in any of these assays.

SMILES | RBBP9 inhibitor | INS promoter inh | Autophagy HCS | PKD1 kinase inh | Ins promoter up | Arbovirus inh
O=C(Nc1ccc(C(=O)O)cc1)/C(=C\c1ccc2c(c1)OCO2)NC(=O)c1ccc(Br)cc1 | -7 | / | i | -8 | 0.96 | 8
Cc1cccc(-n2nnnc2SCn2nnc3ccccc3c2=O)c1 | -7 | 67 | + | -18 | / | 6
COc1ccccc1N1CCN(C(=O)c2n[nH]c3ccccc23)CC1 | -8 | 75* | i | -2 | -0.95 | 12
CN1/C(=C\C=C(/C#N)C(=O)Nc2ccc(Cl)cc2)C(C)(C)c2ccccc21 | -12 | -44 | + | 13 | / | 7
Cc1oc(C)c2c(=O)ccc3c(c12)OC(N)=C(C#N)C3c1ccccc1 (stereo not given) | 4 | / | + | -13 | / | 11
C=CCc1ccc(OCCOCCNCCOC)c(OC)c1 | 5 | -6 | i | -5 | -0.48 | -6
CCN(CC)c1ccc(CNc2nc3ccccc3n2C(C)C)cc1 | -6 | / | / | / | 0.1 | /
COc1ccc(Nc2ccc3c(c2)=NC2(CCCCC2)[N+]=3[O-])cc1 | 1 | / | + | 5 | -2.4 | -28
COc1ccc(OC)c(Nc2nc3nonc3nc2N2CCCC(C)C2)c1 (stereo not given) | -6 | -22 | + | -8 | -1.3 | 0
N=c1sccn1CC(=O)Nc1ccc(SC(F)F)cc1 | -5 | 18 | + | -13 | 0.3 | -14
CCOC(=O)N1CCN(c2cc3[nH]c(=S)[nH]c3cc2F)CC1 | -2 | 14 | i | -2 | 0.05 | -4
S=C(Nc1ccc(Cl)c(Cl)c1)NC1CCN(Cc2ccccc2)CC1 | -13 | / | + | 1 | ? | -35
Cc1ccc(S(=O)(=O)c2c(C)cc(C)nc2Cl)c(C)c1 | 0 | 37 | i | 3 | 0.18 | -1
COC(=O)c1c(SCc2ccc(C#N)cc2)nc(=O)[nH]c1C | -6 | 26 | i | -6 | -1.1 | 78*
CCCCOC(=O)CSc1n[nH]c(=O)[nH]c1=O | 2 | 79* | i | -1 | / | 8
CCc1nnc2c3cnn(-c4ccccc4)c3ncn12 | -5 | 78* | i | -10 | 1.2 | 2
Cn1c(=O)c(Oc2ccc(F)cc2)c(O)c2ccccc21 | 3 | 64* | i | -9 | -0.05 | 14
O=C1COc2ccc(C(=O)CSc3nnc(-c4cccs4)n3Cc3ccccc3)cc2N1 | -11 | / | i | -1 | 0.42 | 5
O=C(CCS(=O)(=O)c1ccccc1)Nc1nc(-c2ccc(F)cc2)cs1 | -13 | / | / | / | / | /
O=C(Cc1cccs1)N1CCN=C1SCc1ccccc1Cl | -6 | / | i | -5 | -0.61 | 2
NC(=O)NC(c1ccccc1)c1ccccc1F (stereo not given) | -3 | -16 | i | -5 | -1.2 | 12
O=[N+]([O-])c1cc(/C=N\Nc2nc(-c3ccccc3)cs2)ccc1O | 1 | 29 | i | 5 | -0.64 | 48*
CCOC(=O)C1CCN(c2nc3ccccc3nc2C(C#N)C(=O)OC(C)C)CC1 (stereo not given) | 5 | -4 | + | -2 | -0.31 | -1
Fc1ccc(C2CC(c3ccco3)=NN2c2ccccc2)cc1 (stereo not given) | -7 | / | i | -7 | 3.5* | 1
Nc1[nH]ncc1N=Nc1ccc(Cl)cc1 | -11 | 16 | i | -5 | / | -11
SMILES | RBBP9 inhibitor | INS promoter inh | Autophagy HCS | PKD1 kinase inh | Ins promoter up | Arbovirus inh
Fc1ccc(N2CN(Cc3cccnc3)CNC2=S)cc1 | -3 | / | / | / | / | /
COc1ccc(C(=O)Nc2ccc3c4c(cccc24)CC3)cc1 | -3 | 100* | i | -5 | 1.4 | -1
Cc1ccc(Nc2c(N)c(=O)oc3ccccc23)cc1 | -5 | -75 | + | -20 | / | -10
CCOC(=O)CNc1c(-c2ccc(O)cc2)nc2ccccn12 | -4 | 6 | i | -11 | -0.49 | -5
O=Cc1ccc(-c2ccc(F)cc2)o1 | 1 | 13 | i | -4 | 0.31 | 1
O=C(CN(c1ccc(F)cc1)S(=O)(=O)c1ccc2c(c1)OCCO2)NCc1ccncc1 | -3 | -14 | i | -10 | -0.13 | 1
CCCS(=O)(=O)N1CCC(C(=O)N2CCOCC2)CC1 | 1 | / | i | 3 | 4* | 0

From PubChem BioAssay
